Data published in PMC4708961 (Drug Design, Development and Therapy, 2016).
pIC50: −log10 of the molar value.

Columns and labels:
ACE = molecular target: T1, ACE (Oryctolagus cuniculus, UniProt P12822); assay: In vitro ACE inhibition assay; format: biochemical; conditions: IC50, ACE from rabbit lung acetone powder; substrate HHL
T1 sequence (P12822 34-1310): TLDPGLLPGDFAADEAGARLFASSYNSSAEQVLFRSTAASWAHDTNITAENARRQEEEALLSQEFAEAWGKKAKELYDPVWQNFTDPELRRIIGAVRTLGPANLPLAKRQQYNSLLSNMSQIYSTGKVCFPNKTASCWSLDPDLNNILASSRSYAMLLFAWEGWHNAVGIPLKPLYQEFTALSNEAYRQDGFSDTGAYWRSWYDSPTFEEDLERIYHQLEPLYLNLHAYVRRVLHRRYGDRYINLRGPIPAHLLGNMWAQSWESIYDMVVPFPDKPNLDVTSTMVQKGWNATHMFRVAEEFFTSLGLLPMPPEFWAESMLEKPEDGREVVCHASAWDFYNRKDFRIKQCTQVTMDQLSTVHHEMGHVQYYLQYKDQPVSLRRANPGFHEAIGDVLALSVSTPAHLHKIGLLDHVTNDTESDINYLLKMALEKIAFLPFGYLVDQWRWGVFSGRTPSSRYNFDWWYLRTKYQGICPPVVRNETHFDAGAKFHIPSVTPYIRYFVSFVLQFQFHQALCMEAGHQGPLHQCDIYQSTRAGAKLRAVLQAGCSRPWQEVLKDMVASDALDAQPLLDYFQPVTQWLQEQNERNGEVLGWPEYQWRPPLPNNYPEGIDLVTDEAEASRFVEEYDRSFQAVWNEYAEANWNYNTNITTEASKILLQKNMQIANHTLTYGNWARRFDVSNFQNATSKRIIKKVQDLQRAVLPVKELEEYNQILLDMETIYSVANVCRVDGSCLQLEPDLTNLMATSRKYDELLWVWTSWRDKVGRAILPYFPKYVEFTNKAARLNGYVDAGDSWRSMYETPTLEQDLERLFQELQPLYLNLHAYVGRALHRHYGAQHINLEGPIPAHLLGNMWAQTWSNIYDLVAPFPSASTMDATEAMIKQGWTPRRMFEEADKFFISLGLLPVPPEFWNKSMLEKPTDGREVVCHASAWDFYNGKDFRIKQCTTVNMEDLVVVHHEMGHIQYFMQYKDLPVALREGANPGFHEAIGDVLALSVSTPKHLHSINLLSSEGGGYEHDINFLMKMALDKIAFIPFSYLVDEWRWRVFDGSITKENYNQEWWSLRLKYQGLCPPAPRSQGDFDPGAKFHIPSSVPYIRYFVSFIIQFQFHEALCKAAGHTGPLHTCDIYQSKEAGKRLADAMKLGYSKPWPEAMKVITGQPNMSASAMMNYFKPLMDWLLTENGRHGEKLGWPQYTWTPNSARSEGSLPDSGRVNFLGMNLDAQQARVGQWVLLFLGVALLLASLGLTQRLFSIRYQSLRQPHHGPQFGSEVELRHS

[1] = Bioavailability study after oral administration in mice; format: in vivo
In short: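 Swiss Webster mice aged 20–25 weeks, in control and test groups (n=5), were dosed orally by dosing needle at 3 mg per 30 g body weight; a comparator group received 2 g/kg orally. Plasma was precipitated with 40% methanol and spun at 14,000 rpm for 10 min. The supernatant was run on RP-Amide HPLC (50 mmol/L NaH2PO4 pH 4.3 to 70% acetonitrile gradient, 0.7 mL/min) with electrochemical detection.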

NO donor activity = conditions: 100 μmol, phosphate buffer pH 7.4, 5 mM L-cysteine, 3 hours at 37°C
In short: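 Test compound in DMSO (100 μmol) was added to 50 mM phosphate buffer pH 7.4 with 5 mM L-cysteine hydrochloride and held 3 h at 37°C. Griess reagent was then added, and absorbance at 550 nm was read after 20 min against a 5–50 μM sodium nitrite calibration curve. Release was expressed as mol nitrite detected per mol test compound ×100.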

isolated rat hearts = assay: Vasodilator activity on isolated rat hearts; conditions: 10 μg test compound
[2] = experimental rats; cited from earlier work
[3] = mice, 3 mg per 30 g body weight
[4] = isolated rat heart, BaCl2-induced reduction

Row | SMILES | pIC50 (ACE) | also measured
1 | CCCCN1C/C(=C\c2ccccc2)C(=O)/C(=C/c2ccccc2)C1 [Compound 4c, (3E,5E)-3,5-dibenzylidene-1-butylpiperidin-4-one] | 4.19 | 
2 | CCCCCN1C/C(=C\c2ccccc2)C(=O)/C(=C/c2ccccc2)C1 [Compound 4d, (3E,5E)-3,5-dibenzylidene-1-pentylpiperidin-4-one] | 4.11 | 
3 | CCN1C/C(=C\c2ccc([N+](=O)[O-])cc2)C(=O)/C(=C/c2ccc([N+](=O)[O-])cc2)C1 [Compound 4m, (3E,5E)-1-ethyl-3,5-bis(4-nitrobenzylidene)piperidin-4-one] | 4.02 | 
4 | CCCN1C/C(=C\c2ccc([N+](=O)[O-])cc2)C(=O)/C(=C/c2ccc([N+](=O)[O-])cc2)C1 [Compound 4n, (3E,5E)-3,5-bis(4-nitrobenzylidene)-1-propylpiperidin-4-one] | 4.04 | 
5 | CCCCN1C/C(=C\c2ccc([N+](=O)[O-])cc2)C(=O)/C(=C/c2ccc([N+](=O)[O-])cc2)C1 [Compound 4o, (3E,5E)-1-butyl-3,5-bis(4-nitrobenzylidene)piperidin-4-one] | 3.88 | 
6 | CCCCCN1C/C(=C\c2ccc([N+](=O)[O-])cc2)C(=O)/C(=C/c2ccc([N+](=O)[O-])cc2)C1 [Compound 4p, (3E,5E)-3,5-bis(4-nitrobenzylidene)-1-pentylpiperidin-4-one] | 3.92 | 
7 | COc1cc(/C=C/C(=O)CC(=O)/C=C/c2ccc(O)c(OC)c2)ccc1O [curcumin] |  | heart rate (isolated rat hearts): did not result in any significant changes; cardiac output (isolated rat hearts; [4]): did not result in any significant changes; stroke volume (isolated rat hearts; [4]): did not result in any significant changes; NO donor activity (percentage of NO2) (NO donor activity): did not result in any significant changes; time until first observed in the blood ([1]; curcumin 2 g/kg): ~80 min; oral bioavailability [2]: very poor

Continued, in another order:

Row | pIC50 (ACE) | SMILES | also measured
8 | 4.29 | CCN1C/C(=C\c2ccccc2)C(=O)/C(=C/c2ccccc2)C1 [Compound 4a, (3E,5E)-3,5-dibenzylidene-1-ethylpiperidin-4-one] | 
9 | 4.29 | CCCN1C/C(=C\c2ccccc2)C(=O)/C(=C/c2ccccc2)C1 [Compound 4b, (3E,5E)-3,5-dibenzylidene-1-propylpiperidin-4-one] | 
10 | 4.49 | CCN1C/C(=C\c2ccc(O)c(O)c2)C(=O)/C(=C/c2ccc(O)c(O)c2)C1 [Compound 4e, (3E,5E)-3,5-bis(3,4-dihydroxybenzylidene)-1-ethylpiperidin-4-one] | 
11 | 4.70 | CCCN1C/C(=C\c2ccc(O)c(O)c2)C(=O)/C(=C/c2ccc(O)c(O)c2)C1 [Compound 4f, (3E,5E)-3,5-bis(3,4-dihydroxybenzylidene)-1-propylpiperidin-4-one] | 
12 | 4.38 | CCCCN1C/C(=C\c2ccc(O)c(O)c2)C(=O)/C(=C/c2ccc(O)c(O)c2)C1 [Compound 4g, (3E,5E)-1-butyl-3,5-bis(3,4-dihydroxybenzylidene) piperidin-4-one] | 
13 | 4.31 | CCCCCN1C/C(=C\c2ccc(O)c(O)c2)C(=O)/C(=C/c2ccc(O)c(O)c2)C1 [Compound 4h, (3E,5E)-3,5-bis(3,4-dihydroxybenzylidene)-1-pentylpiperidin-4-one] | 
14 | 5.49 | CCN1C/C(=C\c2cc(OC)c(OC)c(OC)c2)C(=O)/C(=C/c2cc(OC)c(OC)c(OC)c2)C1 [Compound 4i, (3E,5E)-1-ethyl-3,5-bis(3,4,5-trimethoxybenzylidene) piperidin-4-one] | 
15 | 5.91 | CCCN1C/C(=C\c2cc(OC)c(OC)c(OC)c2)C(=O)/C(=C/c2cc(OC)c(OC)c(OC)c2)C1 [Compound 4j, (3E,5E)-1-propyl-3,5-bis(3,4,5-trimethoxybenzylidene) piperidin-4-one] | in vivo bioavailability ([1]; mice): better in vivo bioavailability compared with curcumin; plasma concentration [1, 3]: 35 µM; time until first detected in plasma [1, 3]: 10 min
16 | 5.35 | CCCCN1C/C(=C\c2cc(OC)c(OC)c(OC)c2)C(=O)/C(=C/c2cc(OC)c(OC)c(OC)c2)C1 [Compound 4k, (3E,5E)-1-butyl-3,5-bis(3,4,5-trimethoxybenzylidene) piperidin-4-one] | 
17 | 5.18 | CCCCCN1C/C(=C\c2cc(OC)c(OC)c(OC)c2)C(=O)/C(=C/c2cc(OC)c(OC)c(OC)c2)C1 [Compound 4l, (3E,5E)-1-pentyl-3,5-bis(3,4,5-trimethoxybenzylidene) piperidin-4-one] | NO donor activity (percentage of NO2) (NO donor activity): highest donor activity
